Activity calls are given as the source filed them. The rule behind the calls is not given here.
What was measured:
[1] = target: T1, Toll-like receptor 8 (Homo sapiens) (UniProt Q9NR97); assay: Inhibition of human TLR8 expressed in HEK293 cells assessed as reduction in R848-induced NFkappaB production at 1.5 to 5 uM incubated for 16 hrs by quanti-blue SEAP assay; format: cell-based
T1 sequence (whole entry): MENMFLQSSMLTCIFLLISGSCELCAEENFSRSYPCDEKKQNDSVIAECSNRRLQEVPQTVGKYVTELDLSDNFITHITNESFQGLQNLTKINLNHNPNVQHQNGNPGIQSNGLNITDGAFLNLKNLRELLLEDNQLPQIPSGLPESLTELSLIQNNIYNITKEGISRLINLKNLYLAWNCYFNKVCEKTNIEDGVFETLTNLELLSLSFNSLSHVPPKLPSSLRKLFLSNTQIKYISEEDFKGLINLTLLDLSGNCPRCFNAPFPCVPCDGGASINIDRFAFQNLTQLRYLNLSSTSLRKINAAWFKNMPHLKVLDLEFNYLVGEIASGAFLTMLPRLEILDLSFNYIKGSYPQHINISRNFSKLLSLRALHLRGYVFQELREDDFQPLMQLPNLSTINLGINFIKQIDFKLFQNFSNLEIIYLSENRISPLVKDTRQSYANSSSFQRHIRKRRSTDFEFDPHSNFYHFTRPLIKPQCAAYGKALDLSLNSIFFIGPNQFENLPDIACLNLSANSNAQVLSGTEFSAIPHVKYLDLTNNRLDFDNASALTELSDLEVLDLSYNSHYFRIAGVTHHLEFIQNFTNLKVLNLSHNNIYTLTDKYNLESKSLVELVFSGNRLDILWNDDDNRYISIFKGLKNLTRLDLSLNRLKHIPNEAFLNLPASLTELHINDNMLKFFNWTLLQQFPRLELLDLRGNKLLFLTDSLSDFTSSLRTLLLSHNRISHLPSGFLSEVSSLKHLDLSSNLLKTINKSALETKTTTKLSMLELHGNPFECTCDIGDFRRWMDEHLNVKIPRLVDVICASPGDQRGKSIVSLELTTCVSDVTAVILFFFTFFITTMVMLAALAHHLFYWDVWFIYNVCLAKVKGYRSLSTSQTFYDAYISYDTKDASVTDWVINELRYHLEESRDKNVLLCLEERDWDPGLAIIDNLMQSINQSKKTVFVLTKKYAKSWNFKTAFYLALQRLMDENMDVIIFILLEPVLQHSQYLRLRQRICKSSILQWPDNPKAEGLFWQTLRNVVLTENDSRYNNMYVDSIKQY
How it was run: (§1)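 Selectivity panel in stably transfected HEK 293-Blue cells, each overexpressing one human TLR with an inducible SEAP reporter. Agonists: Pam3CSK4 (TLR1/2), Pam2CSK4 (TLR2/6), poly(I:C) (TLR3), LPS (TLR4), R848 (TLR7/8), ODN 2006 (TLR9). Cells were exposed to compound for 16 h. Activity = (raw − untreated)/(ligand + solvent − untreated), with ligand + solvent set as 100%.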

[2] = target: Toll-like receptor 3 (Homo sapiens) (UniProt O15455); assay: Inhibition of human TLR3 expressed in HEK293 cells assessed as reduction in poly(I:C)-induced NFkappaB production at 1.5 to 5 uM incubated for 16 hrs by quanti-blue SEAP assay; format: cell-based; how it was run: as §1
[3] = system: HEK293; assay: Inhibition of human TLR1/2 expressed in HEK293 cells assessed as reduction in Pam3CSK4-induced NFkappaB production at 1.5 to 5 uM incubated for 16 hrs by quanti-blue SEAP assay; format: cell-based; how it was run: as §1
[4] = target: TLR2/TLR6 (Homo sapiens) (UniProt O60603+Q9Y2C9); assay: Inhibition of human TLR2/6 expressed in HEK293 cells assessed as reduction in Pam2CSK4-induced NFkappaB production at 1.5 to 5 uM incubated for 16 hrs by quanti-blue SEAP assay; format: cell-based; how it was run: as §1
[5] = target: T2, Toll-like receptor 7 (Homo sapiens) (UniProt Q9NYK1); assay: Inhibition of human TLR7 expressed in HEK293 cells assessed as reduction in resiquimod-induced NFkappaB production at 1.5 to 5 uM incubated for 16 hrs by quanti-blue SEAP assay; format: cell-based; how it was run: as §1
T2 sequence (whole entry): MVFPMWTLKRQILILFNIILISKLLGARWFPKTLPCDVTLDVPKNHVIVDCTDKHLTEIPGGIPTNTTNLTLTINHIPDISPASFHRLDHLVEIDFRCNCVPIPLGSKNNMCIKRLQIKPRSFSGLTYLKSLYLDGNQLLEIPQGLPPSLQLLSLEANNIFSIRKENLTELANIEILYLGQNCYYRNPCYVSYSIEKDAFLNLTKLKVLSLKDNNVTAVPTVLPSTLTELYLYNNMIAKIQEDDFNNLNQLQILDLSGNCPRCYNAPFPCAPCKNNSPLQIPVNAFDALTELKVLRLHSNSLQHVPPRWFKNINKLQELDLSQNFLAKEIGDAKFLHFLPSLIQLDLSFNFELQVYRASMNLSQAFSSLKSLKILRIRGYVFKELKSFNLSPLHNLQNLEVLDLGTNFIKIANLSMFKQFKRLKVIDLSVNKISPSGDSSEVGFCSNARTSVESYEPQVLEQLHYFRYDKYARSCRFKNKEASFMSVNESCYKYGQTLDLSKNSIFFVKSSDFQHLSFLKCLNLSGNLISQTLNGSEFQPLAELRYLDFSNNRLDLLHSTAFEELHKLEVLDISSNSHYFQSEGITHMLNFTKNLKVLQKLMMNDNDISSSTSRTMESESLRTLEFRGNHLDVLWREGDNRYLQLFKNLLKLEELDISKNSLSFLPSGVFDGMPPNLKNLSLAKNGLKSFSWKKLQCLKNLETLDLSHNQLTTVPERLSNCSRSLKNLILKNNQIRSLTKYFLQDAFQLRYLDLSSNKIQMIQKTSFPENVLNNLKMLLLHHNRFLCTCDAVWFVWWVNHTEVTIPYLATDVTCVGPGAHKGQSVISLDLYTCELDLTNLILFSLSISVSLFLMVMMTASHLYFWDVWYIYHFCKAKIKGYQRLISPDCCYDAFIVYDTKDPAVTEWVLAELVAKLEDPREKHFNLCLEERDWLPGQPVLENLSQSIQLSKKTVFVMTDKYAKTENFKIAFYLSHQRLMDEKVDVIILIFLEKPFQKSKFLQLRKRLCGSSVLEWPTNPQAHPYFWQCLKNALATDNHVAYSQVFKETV

[6] = target: T2, Toll-like receptor 7 (Homo sapiens); assay: Inhibition of human TLR7 expressed in HEK293 cells assessed as reduction in R848-induced NFkappaB production incubated for 16 hrs by quanti-blue SEAP assay; format: cell-based
How it was run: (§2)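 HEK 293-Blue cells stably expressing hTLR7 or hTLR8 with an inducible SEAP reporter were incubated 16 h with compound under 1 µg/mL R848 stimulation. SEAP was read at 620 nm. Data were normalized to the R848 control, and IC50 was taken from concentration-response curves. […] Mean ± s.d., n = 3 independent experiments.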

[7] = target: T1, Toll-like receptor 8 (Homo sapiens); assay: Inhibition of human TLR8 expressed in HEK293 cells assessed as reduction in R848-induced NFkappaB production at 1.5 to 5 uM incubated for 16 hrs by quanti-blue SEAP assay
[8] = system: HEK293; assay: Cytotoxicity against human HEK293 cells transfected with human TLR8 assessed as reduction in cell viability up to 5 uM incubated for 16 hrs by WST-1 assay; format: cell-based; conditions: hek293, 16 h
[9] = target: T1, Toll-like receptor 8 (Homo sapiens); assay: (§3) Inhibition of human TLR8 expressed in HEK293 cells assessed as reduction in R848-induced NFkappaB production incubated for 16 hrs by quanti-blue SEAP assay; format: cell-based; how it was run: as §2
[10] = target: T3, Toll-like receptor 8 (Homo sapiens, UniProt Q9NR97); assay: as §3; format: cell-based; how it was run: as §2
T3 sequence (Q9NR97 whole entry): T1 sequence (whole entry)

[11] = target: Toll-like receptor 4 (Homo sapiens) (UniProt O00206); assay: Inhibition of human TLR4 expressed in HEK293 cells assessed as reduction in LPS-induced NFkappaB production at 1.5 to 5 uM incubated for 16 hrs by quanti-blue SEAP assay; format: cell-based; how it was run: as §1
Sequence of Toll-like receptor 4 (Homo sapiens) (O00206 whole entry): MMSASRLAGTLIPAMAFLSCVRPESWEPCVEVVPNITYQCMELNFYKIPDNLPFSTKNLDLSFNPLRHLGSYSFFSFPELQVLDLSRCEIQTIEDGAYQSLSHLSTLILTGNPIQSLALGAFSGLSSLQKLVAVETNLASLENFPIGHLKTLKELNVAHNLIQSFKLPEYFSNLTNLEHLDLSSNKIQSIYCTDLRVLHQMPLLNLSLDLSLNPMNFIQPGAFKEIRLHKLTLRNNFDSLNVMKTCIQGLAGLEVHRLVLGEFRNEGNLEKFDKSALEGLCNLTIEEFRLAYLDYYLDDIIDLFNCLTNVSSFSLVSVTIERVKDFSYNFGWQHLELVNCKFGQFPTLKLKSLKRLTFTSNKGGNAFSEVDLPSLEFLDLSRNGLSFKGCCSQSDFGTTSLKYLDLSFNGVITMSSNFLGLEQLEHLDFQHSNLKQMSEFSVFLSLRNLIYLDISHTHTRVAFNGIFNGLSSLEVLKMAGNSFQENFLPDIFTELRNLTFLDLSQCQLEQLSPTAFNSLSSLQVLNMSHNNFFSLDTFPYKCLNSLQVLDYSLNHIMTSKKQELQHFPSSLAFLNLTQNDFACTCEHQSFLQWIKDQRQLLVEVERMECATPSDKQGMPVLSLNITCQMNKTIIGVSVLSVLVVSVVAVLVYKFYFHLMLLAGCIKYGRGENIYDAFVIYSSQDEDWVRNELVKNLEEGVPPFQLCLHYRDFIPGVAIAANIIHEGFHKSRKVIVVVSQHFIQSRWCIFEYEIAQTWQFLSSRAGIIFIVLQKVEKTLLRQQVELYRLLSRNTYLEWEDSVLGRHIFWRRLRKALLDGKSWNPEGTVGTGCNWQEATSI

Sequence of Toll-like receptor 3 (Homo sapiens) (O15455 whole entry): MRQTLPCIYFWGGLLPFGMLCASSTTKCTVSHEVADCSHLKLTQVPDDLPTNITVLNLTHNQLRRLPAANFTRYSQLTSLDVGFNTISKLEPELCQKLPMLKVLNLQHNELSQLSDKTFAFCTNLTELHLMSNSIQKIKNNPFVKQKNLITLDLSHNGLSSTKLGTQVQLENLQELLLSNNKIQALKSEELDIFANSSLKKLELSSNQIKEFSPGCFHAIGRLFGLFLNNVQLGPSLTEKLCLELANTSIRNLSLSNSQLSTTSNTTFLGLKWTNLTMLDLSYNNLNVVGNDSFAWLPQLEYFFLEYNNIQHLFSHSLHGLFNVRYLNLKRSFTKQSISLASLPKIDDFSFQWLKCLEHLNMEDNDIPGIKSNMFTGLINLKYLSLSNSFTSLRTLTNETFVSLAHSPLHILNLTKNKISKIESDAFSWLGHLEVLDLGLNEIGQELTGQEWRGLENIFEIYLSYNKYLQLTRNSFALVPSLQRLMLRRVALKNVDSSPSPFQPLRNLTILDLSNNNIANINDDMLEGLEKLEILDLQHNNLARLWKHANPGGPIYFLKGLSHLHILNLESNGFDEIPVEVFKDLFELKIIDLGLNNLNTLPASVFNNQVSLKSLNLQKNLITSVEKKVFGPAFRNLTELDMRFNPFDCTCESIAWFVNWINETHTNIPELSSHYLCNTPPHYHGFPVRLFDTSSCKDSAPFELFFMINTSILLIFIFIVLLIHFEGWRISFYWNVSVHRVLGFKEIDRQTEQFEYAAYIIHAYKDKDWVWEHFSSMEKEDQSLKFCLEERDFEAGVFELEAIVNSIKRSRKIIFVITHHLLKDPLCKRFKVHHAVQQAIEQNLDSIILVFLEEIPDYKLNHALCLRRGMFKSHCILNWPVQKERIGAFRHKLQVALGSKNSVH

inhibition [1]: Active | inhibition [2]: inactive | inhibition [4]: inactive | inhibition [5]: inactive | inhibition [6]: Dose-dependent effect | inhibition [7]: Active | inhibition [9]: Dose-dependent effect | IC50 [10]: 1400 nM | inhibition [11]: inactive
Structure (SMILES): N#Cc1c(Cl)cccc1Oc1ccc(-c2nnco2)cc1
inhibition [3]: inactive | Activity [8]: Non-Toxic
